Laboratory results from ChEMBL document CHEMBL1140978, “Synthesis and preliminary antibacterial evaluation of simplified thiomarinol analogs” (2009).
Counter-ions that a name gives are not always drawn. The source made the active and inactive calls. No cut-off for these calls is given here.

What was measured:
Assay type in all cases: functional
Staphylococcus aureus [1] = assay: Antimicrobial activity against Staphylococcus aureus ATCC 6538 at 0.0172 uM after 17 hrs by disk diffusion assay; details: for zone of inhibition at 0.0172 µM: ATCC 6538, 17 h, read-out: IZ
How it was run: (§1)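 Disk diffusion per CLSI M2-A8. S. aureus grown on trypticase soy agar; five fresh colonies into trypticase soy broth, ~5 h standing at 35 °C, adjusted to A625 0.1 (0.5 McFarland), swabbed onto Mueller–Hinton agar. Compounds in 25% methanol/water, 15 µl loaded on 6 mm paper disks; plates ~17 h at 35 °C; inhibition zones recorded, duplicate plates per strain.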

Staphylococcus aureus [2] = assay: Antimicrobial activity against Staphylococcus aureus ATCC 25923 at 0.0172 uM after 17 hrs by disk diffusion assay; details: for zone of inhibition at 0.0172 µM: ATCC 25923, 17 h, read-out: IZ; how it was run: as §1
Staphylococcus aureus [3] = assay: Antimicrobial activity against Staphylococcus aureus ATCC 6538 at 0.00686 uM after 17 hrs by disk diffusion assay; details: ATCC 6538, 17 h, read-out: IZ; how it was run: as §1
Staphylococcus aureus [4] = assay: Antimicrobial activity against Staphylococcus aureus ATCC 25923 at 0.00686 uM after 17 hrs by disk diffusion assay; details: ATCC 25923, 17 h, read-out: IZ; how it was run: as §1
Staphylococcus aureus [5] = assay: Antimicrobial activity against Staphylococcus aureus ATCC 6538 at 0.0344 uM after 17 hrs by disk diffusion assay; details: ATCC 6538, 17 h, read-out: IZ; how it was run: as §1
Staphylococcus aureus [6] = assay: Antimicrobial activity against Staphylococcus aureus ATCC 6538 at 0.0602 uM after 17 hrs by disk diffusion assay; details: ATCC 6538, 17 h, read-out: IZ; how it was run: as §1
Staphylococcus aureus [7] = assay: Antimicrobial activity against Staphylococcus aureus ATCC 25923 at 0.0602 uM after 17 hrs by disk diffusion assay; details: ATCC 25923, 17 h, read-out: IZ; how it was run: as §1
Staphylococcus aureus [8] = assay: Antimicrobial activity against Staphylococcus aureus ATCC 6538 at 0.019 uM after 17 hrs by disk diffusion assay; details: ATCC 6538, 17 h, read-out: IZ
How it was run: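 Disk diffusion on Mueller–Hinton agar (broth 2.1% w/v, agar 1.7%), following CLSI M2-A8. Inoculum from five fresh trypticase soy agar colonies grown about 5 h standing at 35 °C in trypticase soy broth, then adjusted to A625 0.1 (0.5 McFarland) and swabbed onto plates. Compounds in 25% methanol/water, 15 µl loaded on 6 mm paper disks. Plates incubated about 17 h at 35 °C, inhibition zones recorded, duplicate plates.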

Staphylococcus aureus [9] = assay: Antimicrobial activity against Staphylococcus aureus ATCC 25923 at 0.019 uM after 17 hrs by disk diffusion assay; details: ATCC 25923, 17 h, read-out: IZ; how it was run: as §1

Row | SMILES | Activity (Staphylococcus aureus [1]) | Activity (Staphylococcus aureus [2]) | zone of inhibition at 0.0172 µM (Staphylococcus aureus [1]) | zone of inhibition at 0.0172 µM (Staphylococcus aureus [2]) | further results
1 | CCOC(=O)/C=C(\C)[C@@H](O)[C@@H]1OCC[C@@H](O)[C@H]1O | inactive | inactive |  |  | 
2 | C/C(=C\C(=O)OCCCCCCCCC(=O)O)C[C@@H]1OC[C@H](C[C@H]2O[C@@H]2[C@@H](C)[C@H](C)O)[C@@H](O)[C@H]1O [PSEUDOMONIC ACID A CALCIUM SALT] |  |  | 32 mm | 26 mm | 
3 | CN[C@@H]1[C@H](O[C@H]2[C@H](O[C@H]3[C@H](O)[C@@H](O)[C@H](N=C(N)N)[C@@H](O)[C@@H]3N=C(N)N)O[C@@H](C)[C@]2(O)C=O)O[C@@H](CO)[C@H](O)[C@H]1O [STREPTOMYCIN SULFATE] |  |  |  |  | zone of inhibition at 0.00686 µM (Staphylococcus aureus [3]): 16 mm; zone of inhibition at 0.00686 µM (Staphylococcus aureus [4]): 14 mm
4 | C/C(=C1\CCOC1=O)[C@@H](O)[C@@H]1OCC[C@@H](O)[C@H]1O | inactive | inactive |  |  | 
5 | CCCCNC(=O)/C=C(\C)[C@@H](O)[C@@H]1OC[C@H](C/C=C/[C@@H](C)[C@H](C)O)[C@@H](O)[C@H]1O |  |  |  |  | zone of inhibition at 0.0344 µM (Staphylococcus aureus [5]): 14 mm
6 | C/C(=C1/CCOC1=O)[C@@H](O)[C@@H]1OCC[C@@H](O)[C@H]1O | inactive | inactive |  |  | 
7 | CN(C)[C@@H]1C(O)=C(C(N)=O)C(=O)[C@@]2(O)C(O)=C3C(=O)c4c(O)cccc4[C@@](C)(O)[C@H]3C[C@@H]12 [TETRACYCLINE HYDROCHLORIDE] |  |  |  |  | zone of inhibition at 0.0602 µM (Staphylococcus aureus [6]): 28 mm; zone of inhibition at 0.0602 µM (Staphylococcus aureus [7]): 29 mm
8 | COC(=O)/C=C(\C)[C@@H](O)[C@@H]1OC[C@H](C/C=C/[C@@H](C)[C@H](C)O)[C@@H](O)[C@H]1O |  |  | 16 mm | 13 mm | 
9 | CCCCCC[C@H]1CO[C@@H]([C@H](O)/C(C)=C/C(=O)OCC)[C@H](O)[C@@H]1O | inactive | inactive |  |  | 
10 | CC1(C)S[C@@H]2[C@H](NC(=O)Cc3ccccc3)C(=O)N2[C@H]1C(=O)O [PENICILLIN G SODIUM] |  |  |  |  | zone of inhibition at 0.019 µM (Staphylococcus aureus [8]): 40 mm; zone of inhibition at 0.019 µM (Staphylococcus aureus [9]): 32 mm
11 | CCOC(=O)/C=C(\C)[C@@H](O)[C@@H]1OC[C@H](C/C=C/[C@@H](C)[C@H](C)O)[C@@H](O)[C@H]1O |  |  | 22 mm | 21 mm | 
12 | C/C(=C\C(=O)O)[C@@H](O)[C@@H]1OC[C@H](C/C=C/[C@@H](C)[C@H](C)O)[C@@H](O)[C@H]1O | inactive | inactive |  |  | 
13 | CCN(CC)C(=O)/C=C(\C)[C@@H](O)[C@@H]1OC[C@H](C/C=C/[C@@H](C)[C@H](C)O)[C@@H](O)[C@H]1O |  |  |  |  | zone of inhibition at 0.0344 µM (Staphylococcus aureus [5]): 15 mm
14 | C/C(=C\C(=O)OC(C)C)[C@@H](O)[C@@H]1OC[C@H](C/C=C/[C@@H](C)[C@H](C)O)[C@@H](O)[C@H]1O |  |  | 22 mm | 21 mm | 
15 | C/C(=C\C(=O)OCCCCCCCC(=O)N[C@H]1CCCNC1=O)[C@@H](O)[C@@H]1OC[C@H](C/C=C/[C@@H](C)[C@H](C)O)[C@@H](O)[C@H]1O [THIOMARINOL H] |  |  | 16 mm | 10 mm | 
